Bioassay records: PubChem BioAssay, Broad Institute
GASC1 inh: blocks human GASC-1 (KDM4C) demethylase activity | Q9H3R0 | GST-KDM4C 2-372, H3K9me3 peptide, LANCE TR-FRET | inhibition, % at 12.5 µM | hit rate 0.15% among 96,000;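 active = mean replicate inhibition above about 25%, with at least 55% of replicates also reaching it, limit read from the data, passing the limit was not always enough; inconclusive = only one of those two conditions met; inactive = neither condition met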
Target sequence (Q9H3R0 2-372 limits assumed): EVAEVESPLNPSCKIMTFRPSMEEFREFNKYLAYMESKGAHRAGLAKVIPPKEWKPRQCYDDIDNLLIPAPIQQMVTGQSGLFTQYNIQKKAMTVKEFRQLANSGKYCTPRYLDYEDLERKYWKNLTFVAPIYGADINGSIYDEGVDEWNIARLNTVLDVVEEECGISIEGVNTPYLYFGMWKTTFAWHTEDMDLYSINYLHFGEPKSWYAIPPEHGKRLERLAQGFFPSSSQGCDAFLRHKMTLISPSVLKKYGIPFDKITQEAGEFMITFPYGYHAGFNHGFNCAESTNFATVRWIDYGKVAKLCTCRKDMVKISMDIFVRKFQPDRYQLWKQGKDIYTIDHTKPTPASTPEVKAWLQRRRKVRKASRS
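System: N-terminal GST-fused human GASC-1 (KDM4C) fragment, residues 2-372; amount: enzyme final amount 10 nM; incubation: reaction 30 min RT, detection step 1 h RT; medium: HEPES buffer, pH 7.5, plus ascorbate; technique: LANCE TR-FRET, Eu antibody, ULight-streptavidin, EDTA, ex 340 nm, em 618/671 nm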
IDH1 mut inh: inhibitors of human IDH1 R132H; O75874; IDH1 R132H reductase, diaphorase/resazurin fluorescence, 60 min; inhibition, % at 10 µM; hit rate 0.18% among 70,000; AID 624101; in the data active = inhibition above about 34%; inconclusive = no clear call, values can overlap the other calls; inactive = below about 11%;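 also: 0% = DMSO and 100% = no enzyme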
T cruzi growth-1: inhibitors of T. cruzi proliferation | T. cruzi beta-gal in NIH3T3, GalScreen luminescence, 90 h | inhibition, % at 8.34 µM | hit rate 5.9% among 77,000 | AID 624255;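 active = mean inhibition above about 93%, with at least 55% of replicates each passing it, limit read from the data, passing the limit was not always enough; inconclusive = only one of those two conditions holds; inactive = neither condition holds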
T cruzi growth-2: blocks T. cruzi growth in NIH3T3 host cells. shares compounds with T cruzi growth-1. T. cruzi beta-gal in NIH3T3, GalScreen luminescence, 90 h. inhibition, % at 8.35 µM. hit rate 72% among 5,600. AID 651739;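 active = mean replicate inhibition above about 95% and at least 55% of replicates individually reaching it, limit read from the data; inconclusive = only one of the two criteria is met; inactive = neither criterion is met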
T cruzi growth-3: Trypanosoma cruzi proliferation inhibition; shares compounds with T cruzi growth-1; T. cruzi beta-gal in NIH3T3, GalScreen luminescence, 90 h; inhibition, % at 2.09 µM; hit rate 21% among 5,600;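 active = mean inhibition above about 95%, with at least 55% of replicates also reaching it, limit read from the data; inconclusive = meets just one of the two conditions; inactive = meets neither condition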;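 also: plate controls were neutral control median for no effect and positive control median for full effect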
NIH3T3 tox: NIH/3T3 (mouse) viability loss; NIH/3T3 viability, CellTiter-Glo ATP luminescence, 90 h; hit rate 14% among 5,600; cytotoxicity (signal decrease), % at 8.35 µM; shares compounds with T cruzi growth-1; AID 651742;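 active = mean signal decrease across replicates above about 35% based on untreated-well scatter, with enough replicates individually passing, limit read from the data; inconclusive = no rule stated though some were filed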;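 also: 0% = median of neutral control wells and 100% = median of positive control wells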
3T3 cytotox 2: cytotoxicity in mouse NIH/3T3 fibroblasts. shares compounds with T cruzi growth-1. NIH/3T3 viability, CellTiter-Glo ATP luminescence, 90 h. inhibition, % at 24.9 µM. hit rate 56% among 5,600;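 active = mean loss of cell viability signal at or above a set limit, and enough replicates individually reaching it; inconclusive = meets only the mean limit or only the replicate share; inactive = meets neither condition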;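 also: 0% = median of neutral control wells and 100% = median of positive control wells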
Numbers without * were called inactive; ? = inconclusive; . = no result given; + = active, no number. Many of the other results were omitted from the sample, so hits are more common in it than they were.

SMILES	GASC1 inh	IDH1 mut inh	T cruzi growth-1	T cruzi growth-2	T cruzi growth-3	NIH3T3 tox	3T3 cytotox 2
COc1ccc(C(=O)CSc2nnc(CC(C)O)n2C)cc1 (stereo unspecified)	.	-1	.	.	.	.	.
O=C(N1CCOCC1)[C@@]1(Cc2ccccc2)COC(c2ccc(OCCCO)cc2)=N1	.	-1	.	.	.	.	.
C[C@H]1CN([C@@H](C)CO)S(=O)(=O)c2ccc(C#CC3CC3)cc2O[C@@H]1CN(C)C(=O)Nc1cc(F)ccc1F	-1	-3	111*	108*	79	39*	36*
COc1ccc(S(=O)(=O)Nc2ccc3c(c2)C(=O)N([C@H](C)CO)C[C@H](C)[C@H](CN(C)S(=O)(=O)c2ccc(F)cc2)OCCCC[C@H](C)O3)cc1	-2	0	80	.	.	.	.
COc1ccccc1CNC(=O)C[C@@H]1CC[C@@H](NC(C)=O)[C@H](CO)O1	-1	0	?	4	-24	-15	3
C[C@@H]1CCCCO[C@@H](CN(C)Cc2ccccc2)[C@@H](C)CN([C@@H](C)CO)C(=O)c2cc(NC(=O)Nc3cccc4ccccc34)ccc2O1	1	2	115*	107*	109*	18	6
COc1ccc(S(=O)(=O)N(C)C[C@@H]2OCCCC[C@H](C)Oc3ccc(NS(=O)(=O)c4ccc(F)cc4)cc3C(=O)N([C@@H](C)CO)C[C@@H]2C)cc1	0	.	118*	108*	40	-27	-8
CCN(CC)c1ccc(/C=N/NC(=O)c2ccccc2O)c(O)c1	.	0	.	.	.	.	.
Cc1nnc(NCc2ccco2)[nH]c1=O	.	0	.	.	.	.	.
C[C@H](CO)N1C[C@H](C)[C@H](CN(C)Cc2ccccn2)Oc2cc(C#C[C@@H](C)O)ccc2S1(=O)=O	3	1	-10	.	.	.	.
COc1ccc(NC(=O)Nc2cccc3c2O[C@H](CN(C)CC2CCCCC2)[C@H](C)CN([C@@H](C)CO)C3=O)cc1	1	.	-36	.	.	.	.
COc1ccccc1NC(=O)CSc1nc2ccc(NC(=O)c3ccccc3OC)cc2s1	.	0	.	.	.	.	.
O=C(CCCN1C(=O)c2ccccc2C1=O)Nc1ccc2ccccc2c1	.	2	.	.	.	.	.
CCc1cnc(N2[C@H](C#N)[C@@H](c3ccc(C#Cc4ccccc4F)cc3)[C@H]2CO)s1	-1	.	111*	103*	101*	11	28*
C[C@@H]1CN([C@H](C)CO)S(=O)(=O)c2ccc(C3=CCCCC3)cc2O[C@@H]1CN(C)C(=O)Cc1ccccc1	-1	0	103	.	.	.	.
C[C@H](CO)N1C[C@H](C)[C@H](CN(C)Cc2ccc(Oc3ccccc3)cc2)Oc2ccc(N(C)C)cc2CC1=O	0	.	65	.	.	.	.
O=C(Nc1ccccc1)N1CCCCN2[C@H](CO)[C@H](c3ccc(C#Cc4ccccc4)cc3)[C@@H]2C1	0	.	60	.	.	.	.
Cc1ccccc1-c1ccc([C@@H]2[C@H]3CN(C(=O)Nc4cccc(F)c4)CCCCN3[C@H]2CO)cc1	-1	.	90	.	.	.	.
O=C(C[C@@H]1CC[C@@H]2[C@H](COC[C@H](O)CN2C(=O)Nc2ccc(C(F)(F)F)cc2)O1)NC1Cc2ccccc2C1	0	.	78	.	.	.	.
C[C@H]1CN([C@@H](C)CO)C(=O)Cc2cc(NC(=O)C3CC3)ccc2O[C@@H]1CN(C)Cc1ccc(Oc2ccccc2)cc1	-1	0	87	.	.	.	.
COc1ccc([N+](=O)[O-])cc1NC(=O)c1ccccc1N(C)S(=O)(=O)c1ccc(C)cc1	.	0	.	.	.	.	.
O=S(=O)(c1cccs1)N1CCCCN2[C@@H](CO)[C@H](c3ccc(Br)cc3)[C@@H]2C1	0	.	103*	105*	32	-6	25
Cc1noc(C)c1S(=O)(=O)N(C)C[C@@H]1OCCCC[C@H](C)Oc2ccc(NC(=O)Nc3cccc4ccccc34)cc2C(=O)N([C@H](C)CO)C[C@@H]1C	-6	.	109*	98*	-37	74*	77*
O=C(c1ccc(F)cc1)N1CC[C@@H]2[C@H]1c1cc(-c3ccccc3F)ccc1N[C@@H]2CO	0	.	100*	95*	70	10	103*
O=C(CSc1nc(O)cc(=O)n1-c1ccccc1)Nc1ccc2ccccc2c1	.	0	.	.	.	.	.
SMILES	GASC1 inh	IDH1 mut inh	T cruzi growth-1	T cruzi growth-2	T cruzi growth-3	NIH3T3 tox	3T3 cytotox 2
c1ccc(-c2nn3c(Cn4cnc5ccccc54)nnc3s2)nc1	.	0	.	.	.	.	.
O=C(NC(=S)Nc1ccccc1-c1nc2ccccc2s1)c1ccco1	.	1	.	.	.	.	.
Cc1ccc(S(=O)(=O)N2CC[C@@H]3[C@H]2c2cc(C4=CCCCC4)ccc2N(C)[C@H]3CO)cc1	0	.	82	.	.	.	.
Cc1ccccc1-c1ccc([C@@H]2[C@H](CO)N3CCCCN(S(=O)(=O)c4cn(C)cn4)C[C@@H]23)cc1	1	.	63	.	.	.	.
COc1ccccc1-c1cc(-c2ccccc2)nc(SCC(N)=O)c1C#N	.	-1	.	.	.	.	.
COc1ccc(S(=O)(=O)N2CCCCN3[C@H](CO)[C@H](c4ccc(C#CCC(C)C)cc4)[C@H]3C2)cc1	1	.	55	.	.	.	.
COCCOC(=O)N1C(=O)[C@@]2(c3ccccc31)[C@H](c1ccccc1OCCO)N1[C@H](c3ccccc3)[C@H](c3ccccc3)OC(=O)[C@H]1[C@@H]2C(=O)N1CCc2cc(OC)c(OC)cc2C1	.	0	.	.	.	.	.
CNC(=O)C(=O)NCCc1c[nH]c2ccccc12	.	0	.	.	.	.	.
Cc1ccc(-c2cnc3c(c2)C(=O)N([C@@H](C)CO)C[C@H](C)[C@@H](CN(C)Cc2ccccc2F)O3)cc1	7	0	115*	15	-30	-4	4
CN1c2ccc(-c3cccc(C#N)c3)cc2[C@@H]2[C@@H](CCN2C(=O)Cc2ccccn2)[C@H]1CO	0	.	87	.	.	.	.
C[C@@H]1CN([C@@H](C)CO)S(=O)(=O)c2ccc(-c3ccncc3)cc2O[C@H]1CN(C)C(=O)C1CCC1	2	8	108*	103*	78	5	46*
C/C=C/c1ccc([C@@H]2[C@H](C#N)N(C(=O)Cc3ccccn3)[C@H]2CO)cc1	-1	.	91	.	.	.	.
CN1[C@H](C(=O)Nc2ccccc2)[C@@H](CO)[C@@H]2Cn3c(ccc(-c4ccc(F)cc4)c3=O)[C@@H]21	1	.	+	103*	11	-16	11
N#Cc1ccc(-c2ccc3c(c2)[C@H]2[C@H](CCN2C(=O)C2CC2)[C@H](CO)N3)cc1	-2	.	93	.	.	.	.
CN1c2ccc(Br)cc2[C@@H]2[C@@H](CCN2S(=O)(=O)c2cccc(F)c2)[C@H]1CO	0	.	?	106*	28	15	35*
CCC(=O)Nc1ccc2c(c1)OC[C@H](C)N(CCc1ccccc1)C[C@H](C)[C@@H](OC)CN(C)C2=O	0	.	.	.	.	.	.
Cc1ccc(-c2ccc3c(c2)O[C@@H](CN(C)C(=O)C2CC2)[C@@H](C)CN([C@H](C)CO)S3(=O)=O)cc1	1	5	108	.	.	.	.
O=C(C[C@H]1C[C@H]2c3cc(NS(=O)(=O)c4ccccc4)ccc3O[C@H]2[C@@H](CO)O1)N1CCCCC1	-3	-1	39	.	.	.	.
